# Source: publication PMC13170702 (Nuclear medicine and biology, 2025)
# Test: organ radiation dose estimates, OLINDA 2.0, ICRP-103
# Assay type: in vivo, human
# Outline: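 Whole-body PET-MR ran as nine scans to 214 min. Organ VOIs were drawn in AMIDE, giving decay-corrected %IA per VOI; remainder = whole body minus measured organs. TIACs came from the EXM exponential model (OLINDA 1.1). Per-participant organ doses were computed in OLINDA 2.0 with 73 kg adult male or 60 kg female models. Effective dose (mSv) = organ absorbed doses × ICRP-103 tissue weighting factors.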
structure (smiles),measurement,setting,value
"COC(=O)[C@@H](N)CC(=O)Nc1ccc2c(c1)Cc1cc([18F])ccc1-2 [[^18F]RP-115, methyl N^4-(7-[^18F]fluoro-9H-fluoren-2-yl)asparaginate]","Estimated dose, Thyroid","Female n=4, mean±SD",0.0239±0.0171 mGy/MBq
same,"Estimated dose, Urinary bladder wall","Female n=4, mean±SD",0.0516±0.0371 mGy/MBq
same,"Estimated dose, Uterus","Female n=4, mean±SD",0.0573±0.0514 mGy/MBq
same,Effective dose (whole body),M1 (326 MBq),6.65 mSv
same,"Estimated absorbed dose, Adrenals",M1 (326 MBq),13.5 mGy
same,"Estimated absorbed dose, Brain",M1 (326 MBq),5.47 mGy
same,"Estimated absorbed dose, Colon, left",M1 (326 MBq),5.63 mGy
same,"Estimated absorbed dose, Colon, right",M1 (326 MBq),4.95 mGy
same,"Estimated absorbed dose, Esophagus",M1 (326 MBq),5.18 mGy
same,"Estimated absorbed dose, Eyes",M1 (326 MBq),2.26 mGy
same,"Estimated absorbed dose, Gallbladder wall",M1 (326 MBq),10.3 mGy
same,"Estimated absorbed dose, Heart wall",M1 (326 MBq),9.25 mGy
same,"Estimated absorbed dose, Kidneys",M1 (326 MBq),70.7 mGy
same,"Estimated absorbed dose, Liver",M1 (326 MBq),17.5 mGy
same,"Estimated absorbed dose, Lungs",M1 (326 MBq),17.0 mGy
same,"Estimated absorbed dose, Osteogenic cells",M1 (326 MBq),2.80 mGy
same,"Estimated absorbed dose, Pancreas",M1 (326 MBq),5.93 mGy
same,"Estimated absorbed dose, Prostate",M1 (326 MBq),3.21 mGy
same,"Estimated absorbed dose, Rectum",M1 (326 MBq),3.35 mGy
same,"Estimated absorbed dose, Red marrow",M1 (326 MBq),3.48 mGy
same,"Estimated absorbed dose, Salivary glands",M1 (326 MBq),2.64 mGy
same,"Estimated absorbed dose, Small intestine",M1 (326 MBq),17.2 mGy
same,"Estimated absorbed dose, Spleen",M1 (326 MBq),24.9 mGy
same,"Estimated absorbed dose, Stomach wall",M1 (326 MBq),5.27 mGy
same,"Estimated absorbed dose, Testes",M1 (326 MBq),2.11 mGy
same,"Estimated absorbed dose, Thymus",M1 (326 MBq),14.7 mGy
same,"Estimated absorbed dose, Thyroid",M1 (326 MBq),4.36 mGy
same,"Estimated absorbed dose, Urinary bladder wall",M1 (326 MBq),3.68 mGy
same,Effective dose (whole body),M2 (289 MBq),4.65 mSv
same,"Estimated absorbed dose, Adrenals",M2 (289 MBq),12.3 mGy
same,"Estimated absorbed dose, Brain",M2 (289 MBq),2.94 mGy
same,"Estimated absorbed dose, Colon, left",M2 (289 MBq),5.05 mGy
same,"Estimated absorbed dose, Colon, right",M2 (289 MBq),4.10 mGy
same,"Estimated absorbed dose, Esophagus",M2 (289 MBq),4.39 mGy
same,"Estimated absorbed dose, Eyes",M2 (289 MBq),1.91 mGy
same,"Estimated absorbed dose, Gallbladder wall",M2 (289 MBq),6.09 mGy
same,"Estimated absorbed dose, Heart wall",M2 (289 MBq),33.5 mGy
same,"Estimated absorbed dose, Kidneys",M2 (289 MBq),74.2 mGy
same,"Estimated absorbed dose, Liver",M2 (289 MBq),10.1 mGy
same,"Estimated absorbed dose, Lungs",M2 (289 MBq),2.65 mGy
same,"Estimated absorbed dose, Osteogenic cells",M2 (289 MBq),2.33 mGy
same,"Estimated absorbed dose, Pancreas",M2 (289 MBq),44.4 mGy
same,"Estimated absorbed dose, Prostate",M2 (289 MBq),2.91 mGy
same,"Estimated absorbed dose, Rectum",M2 (289 MBq),2.77 mGy
same,"Estimated absorbed dose, Red marrow",M2 (289 MBq),2.76 mGy
same,"Estimated absorbed dose, Salivary glands",M2 (289 MBq),2.20 mGy
same,"Estimated absorbed dose, Small intestine",M2 (289 MBq),4.04 mGy
same,"Estimated absorbed dose, Spleen",M2 (289 MBq),9.84 mGy
same,"Estimated absorbed dose, Stomach wall",M2 (289 MBq),5.89 mGy
same,"Estimated absorbed dose, Testes",M2 (289 MBq),2.02 mGy
same,"Estimated absorbed dose, Thymus",M2 (289 MBq),5.86 mGy
same,"Estimated absorbed dose, Thyroid",M2 (289 MBq),2.40 mGy
same,"Estimated absorbed dose, Urinary bladder wall",M2 (289 MBq),4.70 mGy
same,Effective dose (whole body),M3 (70.3 MBq),1.25 mSv
same,"Estimated absorbed dose, Adrenals",M3 (70.3 MBq),2.34 mGy
same,"Estimated absorbed dose, Brain",M3 (70.3 MBq),0.810 mGy
same,"Estimated absorbed dose, Colon, left",M3 (70.3 MBq),0.970 mGy
same,"Estimated absorbed dose, Colon, right",M3 (70.3 MBq),0.900 mGy
same,"Estimated absorbed dose, Esophagus",M3 (70.3 MBq),1.00 mGy
same,"Estimated absorbed dose, Eyes",M3 (70.3 MBq),0.450 mGy
same,"Estimated absorbed dose, Gallbladder wall",M3 (70.3 MBq),1.53 mGy
same,"Estimated absorbed dose, Heart wall",M3 (70.3 MBq),1.84 mGy
same,"Estimated absorbed dose, Kidneys",M3 (70.3 MBq),12.4 mGy
same,"Estimated absorbed dose, Liver",M3 (70.3 MBq),2.85 mGy
same,"Estimated absorbed dose, Lungs",M3 (70.3 MBq),3.35 mGy
same,"Estimated absorbed dose, Osteogenic cells",M3 (70.3 MBq),0.557 mGy
same,"Estimated absorbed dose, Pancreas",M3 (70.3 MBq),1.15 mGy
same,"Estimated absorbed dose, Prostate",M3 (70.3 MBq),0.724 mGy
same,"Estimated absorbed dose, Rectum",M3 (70.3 MBq),0.702 mGy
same,"Estimated absorbed dose, Red marrow",M3 (70.3 MBq),0.692 mGy
same,"Estimated absorbed dose, Salivary glands",M3 (70.3 MBq),0.536 mGy
same,"Estimated absorbed dose, Small intestine",M3 (70.3 MBq),1.93 mGy
same,"Estimated absorbed dose, Spleen",M3 (70.3 MBq),2.65 mGy
same,"Estimated absorbed dose, Stomach wall",M3 (70.3 MBq),0.984 mGy
same,"Estimated absorbed dose, Testes",M3 (70.3 MBq),0.477 mGy
same,"Estimated absorbed dose, Thymus",M3 (70.3 MBq),1.58 mGy
same,"Estimated absorbed dose, Thyroid",M3 (70.3 MBq),0.830 mGy
same,"Estimated absorbed dose, Urinary bladder wall",M3 (70.3 MBq),2.00 mGy
same,Effective dose (whole body),M4 (153 MBq),2.62 mSv
same,"Estimated absorbed dose, Adrenals",M4 (153 MBq),5.67 mGy
same,"Estimated absorbed dose, Brain",M4 (153 MBq),2.17 mGy
same,"Estimated absorbed dose, Colon, left",M4 (153 MBq),2.46 mGy
same,"Estimated absorbed dose, Colon, right",M4 (153 MBq),2.15 mGy
same,"Estimated absorbed dose, Esophagus",M4 (153 MBq),2.06 mGy
same,"Estimated absorbed dose, Eyes",M4 (153 MBq),1.08 mGy
same,"Estimated absorbed dose, Gallbladder wall",M4 (153 MBq),3.76 mGy
same,"Estimated absorbed dose, Heart wall",M4 (153 MBq),3.73 mGy
same,"Estimated absorbed dose, Kidneys",M4 (153 MBq),31.2 mGy
same,"Estimated absorbed dose, Liver",M4 (153 MBq),5.85 mGy
same,"Estimated absorbed dose, Lungs",M4 (153 MBq),5.53 mGy
same,"Estimated absorbed dose, Osteogenic cells",M4 (153 MBq),1.28 mGy
same,"Estimated absorbed dose, Pancreas",M4 (153 MBq),3.39 mGy
same,"Estimated absorbed dose, Prostate",M4 (153 MBq),1.60 mGy
same,"Estimated absorbed dose, Rectum",M4 (153 MBq),1.64 mGy
same,"Estimated absorbed dose, Red marrow",M4 (153 MBq),1.54 mGy
same,"Estimated absorbed dose, Salivary glands",M4 (153 MBq),1.26 mGy
same,"Estimated absorbed dose, Small intestine",M4 (153 MBq),6.45 mGy
same,"Estimated absorbed dose, Spleen",M4 (153 MBq),8.39 mGy
same,"Estimated absorbed dose, Stomach wall",M4 (153 MBq),2.22 mGy
same,"Estimated absorbed dose, Testes",M4 (153 MBq),1.09 mGy
same,"Estimated absorbed dose, Thymus",M4 (153 MBq),5.87 mGy
same,"Estimated absorbed dose, Thyroid",M4 (153 MBq),2.28 mGy
same,"Estimated absorbed dose, Urinary bladder wall",M4 (153 MBq),2.61 mGy
same,Effective dose (whole body),"Male n=4, mean±SD",0.0179±0.0018 mSv/MBq
same,"Estimated dose, Adrenals","Male n=4, mean±SD",0.0386±0.0043 mGy/MBq
same,"Estimated dose, Brain","Male n=4, mean±SD",0.0132±0.0029 mGy/MBq
same,"Estimated dose, Esophagus","Male n=4, mean±SD",0.0147±0.0011 mGy/MBq
same,"Estimated dose, Eyes","Male n=4, mean±SD",0.00678±0.00029 mGy/MBq
same,"Estimated dose, Gallbladder wall","Male n=4, mean±SD",0.0248±0.0048 mGy/MBq
same,"Estimated dose, Heart wall","Male n=4, mean±SD",0.0488±0.0449 mGy/MBq
same,"Estimated dose, Kidneys","Male n=4, mean±SD",0.214±0.034 mGy/MBq
same,"Estimated dose, Left colon","Male n=4, mean±SD",0.0162±0.0017 mGy/MBq
same,"Estimated dose, Liver","Male n=4, mean±SD",0.0419±0.0082 mGy/MBq
same,"Estimated dose, Lungs","Male n=4, mean±SD",0.0363±0.0193 mGy/MBq
same,"Estimated dose, Osteogenic cells","Male n=4, mean±SD",0.00825±0.00031 mGy/MBq
same,"Estimated dose, Pancreas","Male n=4, mean±SD",0.0527±0.0676 mGy/MBq
same,"Estimated dose, Prostate","Male n=4, mean±SD",0.0102±0.0003 mGy/MBq
same,"Estimated dose, Rectum","Male n=4, mean±SD",0.0101±0.0005 mGy/MBq
same,"Estimated dose, Red marrow","Male n=4, mean±SD",0.0101±0.0005 mGy/MBq
same,"Estimated dose, Right colon","Male n=4, mean±SD",0.0141±0.0010 mGy/MBq
same,"Estimated dose, Salivary Glands","Male n=4, mean±SD",0.00791±0.0003 mGy/MBq
same,"Estimated dose, Small intestine","Male n=4, mean±SD",0.0341±0.0169 mGy/MBq
same,"Estimated dose, Spleen","Male n=4, mean±SD",0.0508±0.0194 mGy/MBq
same,"Estimated dose, Stomach wall","Male n=4, mean±SD",0.0163±0.0029 mGy/MBq
same,"Estimated dose, Testes","Male n=4, mean±SD",0.00684±0.00028 mGy/MBq
same,"Estimated dose, Thymus","Male n=4, mean±SD",0.0316±0.0122 mGy/MBq
same,"Estimated dose, Thyroid","Male n=4, mean±SD",0.0121±0.0028 mGy/MBq
same,"Estimated dose, Urinary bladder wall","Male n=4, mean±SD",0.0183±0.0073 mGy/MBq
